Data published in publication PMC4837022 (Nature chemical biology, 2016).

Assays:
Assay type in all cases: cell-based, murine
[1] = test system: pSTAT5 in CD4+ T-cell blasts; test: pSTAT5 time course after IL-2 stimulation; settings: tofacitinib 50 nM
Method in brief: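 Rested mouse CD4+ T-cell blasts received 15 nM test compound or a reference JAK inhibitor (50 nM), 2 h before or 90 min after rhIL-2 (50 u/mL). pSTAT5 and pS6 (Ser240/244) were read by phosphoflow at the indicated times from 15 min onward: 2% PFA fixation, 90% methanol permeabilisation, barcoding. MFI was normalised to the 15-min DMSO maximum and given as mean ± SEM of 4–10 independent experiments.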

CD4+ T-cell blasts = test: IL-2-driven T-cell proliferation; settings: Mus musculus, read-out: EC90 for blocking T-cell proliferation
[2] = test system: CD4+ T-cell blasts (S-phase entry); test: S-phase entry by EdU labeling, delayed inhibitor addition; settings: GDC-0941 1.5 µM added 12 hours after IL-2 stimulation

Row | Compound | reduction of pSTAT5 levels during the second wave [1] [%] | EC90 (CD4+ T-cell blasts) [nM] | S-phase entry [2]
1 | C[C@@H]1CCN(C(=O)CC#N)C[C@@H]1N(C)c1ncnc2[nH]ccc12 [tofacitinib] | > 50 | 50 | 
2 | CS(=O)(=O)N1CCN(Cc2cc3nc(-c4cccc5[nH]ncc45)nc(N4CCOCC4)c3s2)CC1 [GDC0941] |  |  | prevented the majority of cells from entering S-phase
